Measured values taken from ChEMBL document CHEMBL1125894, “Dual-action cephalosporins: cephalosporin 3'-quaternary ammonium quinolones” (1991).
In brackets after ≈: the same amount, converted by molar mass.

Key:
[1] = system: Enterobacter cloacae; assay: In vivo activity in murine against Enterobacter cloacae 5699 infection after sc administration.; assay type: functional
In short: (§1)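 Mouse protection test in CD1 Swiss albino mice (18–20 g). Mice were infected intraperitoneally with 0.5 mL of a diluted bacterial suspension, then treated within 5 min with one 1.0 mL subcutaneous dose at the dorsal base of the neck. Doses ranged from 0.05 to 250 mg/kg, with six mice per group. ED50 was calculated by the Reed–Muench method.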

[2] = biological target: T1, Peptidoglycan D,D-transpeptidase MrdA (Escherichia coli K-12) (UniProt P0AD65); assay: Concentration required for 90% inhibition against 66 kDa penicillin-binding protein 2 binding using [14C]-Pen G as the radioligand.
T1 sequence (whole entry): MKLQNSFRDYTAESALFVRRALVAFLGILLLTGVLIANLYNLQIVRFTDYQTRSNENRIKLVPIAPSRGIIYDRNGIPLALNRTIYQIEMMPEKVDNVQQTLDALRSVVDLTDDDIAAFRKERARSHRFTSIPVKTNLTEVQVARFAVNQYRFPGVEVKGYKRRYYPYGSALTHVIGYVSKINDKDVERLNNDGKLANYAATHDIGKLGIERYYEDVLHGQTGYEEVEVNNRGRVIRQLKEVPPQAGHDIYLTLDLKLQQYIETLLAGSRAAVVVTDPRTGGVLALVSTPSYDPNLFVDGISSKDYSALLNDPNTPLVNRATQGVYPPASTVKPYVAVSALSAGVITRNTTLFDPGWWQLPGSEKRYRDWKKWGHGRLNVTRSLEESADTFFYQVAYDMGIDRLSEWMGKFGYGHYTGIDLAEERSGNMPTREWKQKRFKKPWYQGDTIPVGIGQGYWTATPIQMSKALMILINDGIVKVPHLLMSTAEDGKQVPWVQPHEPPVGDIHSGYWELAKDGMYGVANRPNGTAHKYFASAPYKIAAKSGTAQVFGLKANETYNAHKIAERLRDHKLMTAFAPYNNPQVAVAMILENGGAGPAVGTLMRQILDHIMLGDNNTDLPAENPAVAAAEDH
In short: (§2)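 Solubilized membranes from sonicated E. coli DC-0 were used. PBP binding was measured as inhibition of [14C]penicillin G binding to each PBP.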

[3] = biological target: T2, Penicillin-binding protein 1B (Escherichia coli K-12) (UniProt P02919); assay: Concentration required for 90% inhibition against 90 kDa penicillin-binding protein 1b binding using [14C]-Pen G as the radioligand.; in short: as §2
T2 sequence (whole entry): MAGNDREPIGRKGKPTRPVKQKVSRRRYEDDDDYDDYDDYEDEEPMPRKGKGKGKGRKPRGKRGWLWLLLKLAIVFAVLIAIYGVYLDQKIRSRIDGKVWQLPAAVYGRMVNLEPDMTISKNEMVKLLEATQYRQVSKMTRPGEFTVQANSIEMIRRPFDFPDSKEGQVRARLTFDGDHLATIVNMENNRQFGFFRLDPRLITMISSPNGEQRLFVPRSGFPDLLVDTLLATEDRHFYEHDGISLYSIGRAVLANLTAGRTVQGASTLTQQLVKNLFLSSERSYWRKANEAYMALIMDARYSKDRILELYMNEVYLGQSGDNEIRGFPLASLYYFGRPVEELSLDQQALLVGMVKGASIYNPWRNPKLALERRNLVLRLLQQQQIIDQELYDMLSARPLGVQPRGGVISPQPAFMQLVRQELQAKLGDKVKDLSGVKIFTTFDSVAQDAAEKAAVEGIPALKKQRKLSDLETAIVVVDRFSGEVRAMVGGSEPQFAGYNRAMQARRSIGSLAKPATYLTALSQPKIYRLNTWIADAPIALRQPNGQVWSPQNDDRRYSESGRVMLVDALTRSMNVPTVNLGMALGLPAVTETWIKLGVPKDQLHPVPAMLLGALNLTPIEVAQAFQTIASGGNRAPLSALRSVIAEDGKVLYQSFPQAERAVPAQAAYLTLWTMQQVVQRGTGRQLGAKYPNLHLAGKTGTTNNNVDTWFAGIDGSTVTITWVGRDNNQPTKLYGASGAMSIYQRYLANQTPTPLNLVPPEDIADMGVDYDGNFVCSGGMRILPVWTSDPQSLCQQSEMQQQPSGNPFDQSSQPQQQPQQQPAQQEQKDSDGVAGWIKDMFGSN

[4] = system: Pseudomonas aeruginosa; assay: In vitro antibacterial activity against Pseudomonas aeruginosa 5712; assay type: functional
In short: (§3)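 Serial 2-fold dilutions in the NCCLS broth microdilution method for aerobic nonfastidious organisms, with an 18-h incubation. The value is reported as the minimum inhibitory concentration (MIC).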

[5] = system: Staphylococcus aureus; assay: In vitro antibacterial activity against Staphylococcus aureus 95(MR); assay type: functional
In short: (§4)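 Staphylococci were tested by the standard agar dilution procedure using serial 2-fold dilutions of agent. The value is reported as the MIC.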

[6] = system: Staphylococcus aureus; assay: In vitro antibacterial activity against Staphylococcus aureus Smith(MS); assay type: functional; in short: as §4
[7] = system: Serratia marcescens; assay: In vivo activity in murine against Serratia marcescens SM infection after sc administration.; assay type: functional; in short: as §1
[8] = system: Streptococcus pyogenes; assay: In vivo activity in murine against Streptococcus pyogenes 4 infection after sc administration.; assay type: functional; in short: as §1
[9] = system: Staphylococcus aureus; assay: In vivo activity in murine against Staphylococcus aureus 753(MR) infection after sc administration.; assay type: functional; in short: as §1
[10] = system: Staphylococcus aureus; assay: In vivo activity in murine against Staphylococcus aureus Smith (MS) infection after sc administration.; assay type: functional; in short: as §1
[11] = system: Enterobacter cloacae; assay: In vitro antibacterial activity against Enterobacter cloacae P99; assay type: functional; in short: as §3

Compound: CC(C)(O/N=C(\C(=O)N[C@@H]1C(=O)N2C(C(=O)[O-])=C(C[N+]3(C)CCN(c4c(F)cc5c(=O)c(C(=O)O)cn(CCF)c5c4F)CC3)CS[C@H]12)c1csc(N)n1)C(=O)O
- ED50 [1]: < 5 mg/kg
- Concentration [2]: 100 µg/mL
- Concentration [3]: 30 µg/mL
- MIC [4]: 16 µg/mL (≈ 19.1 µM)
- MIC [5]: 8 µg/mL (≈ 9.56 µM)
- MIC [6]: 16 µg/mL (≈ 19.1 µM)
- ED50 [7]: 8 mg/kg
- ED50 [8]: 54 mg/kg
- ED50 [9]: 44 mg/kg
- ED50 [10]: 2.6 mg/kg
- MIC [11]: 1 µg/mL (≈ 1.19 µM)
